This note sets out measurements from ChEMBL document CHEMBL1136994, “Substitution of arginine with proline and proline derivatives in melanocyte-stimulating hormones leads to selectivity for human melanocortin 4 receptor” (J Med Chem, 2009).

The target of assay [1] is T1, Melanocyte-stimulating hormone receptor (Homo sapiens, UniProt Q01726). It is filed as functional, cell-based, HEK293.
Assay [2] concerns the target T1, Melanocyte-stimulating hormone receptor. The experiment in a line: biochemical. It is filed as cell-based, HEK293.
The target of assay [3] is T2, Melanocortin receptor 5 (Homo sapiens, UniProt P33032). Format: functional, cell-based, HEK293.
In assay [4] the target is T3, Melanocortin receptor 4 (Homo sapiens, UniProt P32245). Format: functional, cell-based, HEK293.
In assay [5] the target is T4, Melanocortin receptor 3 (Homo sapiens, UniProt P41968). The experiment in a line: biochemical. Format: cell-based, HEK293.
In assay [6] the target is T4, Melanocortin receptor 3. It is filed as functional, cell-based, HEK293.
In assay [7] the target is T3, Melanocortin receptor 4. Put plainly: biochemical. Format: cell-based, HEK293.
The target of assay [8] is T1, Melanocyte-stimulating hormone receptor. Put plainly: Displacement of [125I][Nle4,Dphe7]-alpha-MSH from human MC1R expressed in HEK293 cells at 10 uM. Format: cell-based. Put shortly: (§1)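 Stably transfected HEK293 cells for each hMCR were seeded 48 h ahead at 100 000 cells/well. Buffer was MEM with 25 mM HEPES pH 7.4, 0.2% BSA, 1 mM 1,10-phenanthroline, leupeptin and bacitracin. […] After washing, cells were lysed in NaOH/Triton and counted by γ counter. Binding was scored at 10^-5 M.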

For assay [9], the target named is T2, Melanocortin receptor 5. The experiment in a line: Displacement of [125I][Nle4,Dphe7]-alpha-MSH from human MC5R expressed in HEK293 cells at 10 uM. It is filed as cell-based. On the technique in general: Loss of bound radioactivity is the signal in a displacement assay; it reports binding, not function.
Assay [10] concerns the target T3, Melanocortin receptor 4. Put plainly: Displacement of [125I][Nle4,Dphe7]-alpha-MSH from human MC4R expressed in HEK293 cells at 10 uM. Format: cell-based. In short, it runs like this:
as §1

Assay [11] deals with T4, Melanocortin receptor 3. The experiment in a line: Displacement of [125I][Nle4,Dphe7]-alpha-MSH from human MC3R expressed in HEK293 cells at 10 uM. Format: cell-based.
Assay [12] deals with T2, Melanocortin receptor 5. The experiment in a line: biochemical. Format: cell-based, HEK293.

T2 sequence (P33032 whole entry): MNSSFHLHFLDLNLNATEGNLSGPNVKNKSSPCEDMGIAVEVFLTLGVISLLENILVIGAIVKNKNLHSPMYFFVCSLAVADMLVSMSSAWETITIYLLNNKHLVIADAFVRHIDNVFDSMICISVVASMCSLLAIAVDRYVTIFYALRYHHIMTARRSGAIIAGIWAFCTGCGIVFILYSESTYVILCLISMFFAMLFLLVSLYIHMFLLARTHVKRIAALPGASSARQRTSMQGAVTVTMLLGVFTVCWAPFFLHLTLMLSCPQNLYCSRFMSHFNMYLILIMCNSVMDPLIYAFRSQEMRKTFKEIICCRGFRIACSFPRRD
T4 sequence (P41968 whole entry): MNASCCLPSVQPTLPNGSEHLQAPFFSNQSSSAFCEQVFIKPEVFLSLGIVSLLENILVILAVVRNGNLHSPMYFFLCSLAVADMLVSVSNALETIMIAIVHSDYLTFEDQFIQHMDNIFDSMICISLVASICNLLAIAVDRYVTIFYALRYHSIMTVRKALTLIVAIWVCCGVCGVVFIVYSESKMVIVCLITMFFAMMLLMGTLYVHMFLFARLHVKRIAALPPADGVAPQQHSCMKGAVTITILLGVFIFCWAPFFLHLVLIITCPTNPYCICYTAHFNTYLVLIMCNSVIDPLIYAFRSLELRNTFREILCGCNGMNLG
T3 sequence (P32245 whole entry): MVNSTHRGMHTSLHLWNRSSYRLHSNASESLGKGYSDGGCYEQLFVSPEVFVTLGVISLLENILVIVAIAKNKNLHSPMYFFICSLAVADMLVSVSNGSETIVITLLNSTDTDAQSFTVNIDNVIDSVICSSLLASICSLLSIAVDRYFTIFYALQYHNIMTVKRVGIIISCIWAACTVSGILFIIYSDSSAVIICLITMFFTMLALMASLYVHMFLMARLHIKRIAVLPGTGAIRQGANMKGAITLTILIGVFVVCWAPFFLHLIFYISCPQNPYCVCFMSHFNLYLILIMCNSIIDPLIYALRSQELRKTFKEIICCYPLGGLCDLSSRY
T1 sequence (Q01726 whole entry): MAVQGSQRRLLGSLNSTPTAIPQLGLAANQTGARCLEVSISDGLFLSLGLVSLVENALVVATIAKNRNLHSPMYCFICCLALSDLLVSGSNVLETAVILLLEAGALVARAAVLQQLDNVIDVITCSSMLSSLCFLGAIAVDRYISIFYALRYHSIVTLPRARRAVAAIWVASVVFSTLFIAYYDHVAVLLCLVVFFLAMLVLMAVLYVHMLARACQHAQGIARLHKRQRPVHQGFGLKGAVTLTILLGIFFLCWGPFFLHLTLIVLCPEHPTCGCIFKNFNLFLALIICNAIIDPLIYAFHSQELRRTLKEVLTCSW

Consider `CCCC[C@H](NC(C)=O)C(=O)N[C@H]1CC(=O)NCCCC[C@@H](C(N)=O)NC(=O)[C@H](Cc2c[nH]c3ccccc23)NC(=O)[C@@H]2CCCN2C(=O)[C@@H](Cc2ccccc2)NC(=O)[C@H](Cc2cnc[nH]2)NC1=O`, for which the EC50 in assay [1] is above 1000 nM. The IC50 in [2] was above 4800 nM.

On to `CCCC[C@H](NC(C)=O)C(=O)N[C@H]1CC(=O)NCCCC[C@@H](C(N)=O)NC(=O)[C@H](Cc2c[nH]c3ccccc23)NC(=O)[C@H](CCCN=C(N)N)NC(=O)[C@@H](Cc2ccccc2)NC(=O)[C@@H]2C[C@H](N=C(N)N)CN2C1=O`, for which the EC50 is 2700 nM in assay [1], 21 nM on Melanocortin receptor 5 [3], 41 nM on Melanocortin receptor 4 [4] and 2500 nM on Melanocortin receptor 3 [6]. Besides, the IC50 on Melanocortin receptor 3 [5] was determined as 2.8 nM; at Melanocortin receptor 4 [7], 5.7 nM.

As to `CCCC[C@H](NC(C)=O)C(=O)N[C@H]1CC(=O)NCCCC[C@@H](C(N)=O)NC(=O)[C@H](Cc2c[nH]c3ccccc23)NC(=O)[C@@H]2C[C@H](NC(=N)N)CN2C(=O)[C@@H](Cc2ccccc2)NC(=O)[C@H](Cc2cnc[nH]2)NC1=O`, the IC50 entry in assay [8] is on record as “Not Active”.

On to `CCCC[C@H](NC(C)=O)C(=O)N[C@H]1CC(=O)NCCCC[C@@H](C(N)=O)NC(=O)[C@H](Cc2c[nH]c3ccccc23)NC(=O)[C@@H]2CCCN2C(=O)[C@@H](Cc2ccc3ccccc3c2)NC(=O)[C@H](Cc2cnc[nH]2)NC1=O`, for which the midpoint of the response in assay [1], the EC50, lay at 160 nM. In assay [2], this molecule yielded an IC50 of 600 nM.

`CCCC[C@H](NC(=O)[C@@H](NC(=O)[C@H](Cc1ccc(O)cc1)NC(C)=O)C(C)C)C(=O)NCC(=O)N[C@@H](Cc1cnc[nH]1)C(=O)N[C@H](Cc1ccccc1)C(=O)N1C[C@H](NC(=N)N)C[C@H]1C(=O)N[C@@H](Cc1c[nH]c2ccccc12)C(=O)N[C@@H](CC(=O)O)C(=O)N[C@@H](CCCNC(=N)N)C(=O)N[C@@H](Cc1ccccc1)C(=O)NCC(N)=O`: the EC50 in [1] turned out to be 1400 nM. Also, the IC50 in assay [2] is 830 nM; at Melanocortin receptor 5 [9], “Not Active”; at Melanocortin receptor 4 [10] it was “Not Active”; at Melanocortin receptor 3 [11], “Not Active”.

Regarding `CCCC[C@H](NC(=O)[C@@H](NC(=O)[C@H](Cc1ccc(O)cc1)NC(C)=O)C(C)C)C(=O)NCC(=O)N[C@@H](Cc1cnc[nH]1)C(=O)N[C@H](Cc1ccccc1)C(=O)N1CCC[C@H]1C(=O)N[C@@H](Cc1c[nH]c2ccccc12)C(=O)N[C@@H](CC(=O)O)C(=O)N[C@@H](CCCNC(=N)N)C(=O)N[C@@H](Cc1ccccc1)C(=O)NCC(N)=O`, the EC50 in [1] is 120 nM; on Melanocortin receptor 4 [4] it was 210 nM. Further, the 50% inhibitory concentration (IC50) in assay [2] was 190 nM; at Melanocortin receptor 5 [9], “Not Active”; against Melanocortin receptor 4 [7], 270 nM; at Melanocortin receptor 3 [11] it was “Not Active”.

`CCCC[C@H](NC(C)=O)C(=O)N[C@H]1CC(=O)NCCCC[C@@H](C(N)=O)NC(=O)[C@H](Cc2c[nH]c3ccccc23)NC(=O)[C@@H]2C[C@@H](NC(=N)N)CN2C(=O)[C@@H](Cc2ccc3ccccc3c2)NC(=O)[C@H](Cc2cnc[nH]2)NC1=O`: the EC50 in [1] is 19000 nM. Moreover, 400 nM corresponded to half-maximal inhibition in [2] (IC50).

Turning to `CCCC[C@H](NC(=O)[C@@H](NC(=O)[C@H](Cc1ccc(O)cc1)NC(C)=O)C(C)C)C(=O)NCC(=O)N[C@@H](Cc1cnc[nH]1)C(=O)N[C@H](Cc1ccccc1)C(=O)N1C[C@@H](NC(=N)N)C[C@H]1C(=O)N[C@@H](Cc1c[nH]c2ccccc12)C(=O)N[C@@H](CC(=O)O)C(=O)N[C@@H](CCCNC(=N)N)C(=O)N[C@@H](Cc1ccccc1)C(=O)NCC(N)=O`, the EC50 in assay [1] was above 5000 nM. Moreover, the IC50 was 1000 nM in assay [2], “Not Active” at Melanocortin receptor 5 [9], “Not Active” on Melanocortin receptor 4 [10] and “Not Active” on Melanocortin receptor 3 [11].

`CCCC[C@H](NC(C)=O)C(=O)N[C@H]1CC(=O)NCCCC[C@@H](C(N)=O)NC(=O)[C@H](Cc2c[nH]c3ccccc23)NC(=O)[C@@H]2C[C@H](N=C(N)N)CN2C(=O)[C@@H](Cc2ccc3ccccc3c2)NC(=O)[C@H](Cc2cnc[nH]2)NC1=O` showed an IC50 in [2] above 3000 nM.

On to `CCCC[C@H](NC(C)=O)C(=O)N[C@H]1CC(=O)NCCCC[C@@H](C(N)=O)NC(=O)[C@H](Cc2c[nH]c3ccccc23)NC(=O)[C@H](CCCN=C(N)N)NC(=O)[C@@H](Cc2ccccc2)NC(=O)[C@@H]2C[C@@H](N=C(N)N)CN2C1=O`, for which the EC50 in assay [1] was determined as 820 nM; at Melanocortin receptor 5 [3], 1.6 nM; at Melanocortin receptor 4 [4], 3500 nM; on Melanocortin receptor 3 [6], 14 nM. Moreover, the IC50 turned out to be 2.7 nM in [2], 2.5 nM at Melanocortin receptor 5 [12], 1 nM on Melanocortin receptor 3 [5] and 0.6 nM at Melanocortin receptor 4 [7].

As usually defined, the EC50 is the concentration giving half of the maximal effect. A higher EC50 goes with lower potency in that assay. One may read the IC50 as the concentration needed to halve the response being measured.
